# Screening results (PubChem)
# Compounds with a hit are over-represented: about 0.3% of the library has one in this group of screens.
# KSHV LANA nucl – inhibitors of KSHV LANA binding to nucleosomes. FITC-LANA1-23 / chicken nucleosome fluorescence polarization; stronger effect = lower value. 51,000 tested, 0.3% active. z-score (no concentration beside the values). AID 720717;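 active = both repeat wells score below -2 in polarization z-score versus plate sample wells, excluding overly bright wells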
#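 Test system: purified chicken nucleosomes with FITC-labelled LANA N-terminal peptide (1-23); Input: 240 nM purified chicken nucleosomes (480 nM peptide binding sites), final; Medium: TEN-BT buffer, pH 7.5; Timing: 10–45 min, room temperature; Technique: fluorescence polarization, 480 nm excitation, 535 nm parallel and perpendicular emission; Replication: duplicates.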
# Ab BasE inh – BasE siderophore biosynthesis inhibition. purified BasE, fluorescence polarization binding displacement. 84,000 tested, 0.1% active. inhibition, % (no concentration beside the values). AID 485350; in the data active = inhibition above about 25%, passing the limit was not always enough;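 also: 0% = negative plate control signal and 100% = positive plate control signal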
# * marks the source's active call; other numbers are inactive results; . = no result given; ! = not confirmed by another sample.
SMILES,KSHV LANA nucl,Ab BasE inh
N#Cc1c(N)[n+]([O-])c2ccccc2[n+]1[O-],-8.3*,1
C[C@@]12C[C@H](O)CCN1CCc1ccccc12,-2.4*,6
C1=C(c2cccnc2)Nc2ncnn2C1c1cccs1 (stereo not drawn),-8.8*,21
CCC1NCCc2c1[nH]c1ccccc21 (stereo not drawn),0.38,.
CC(=O)Oc1ccc(Cl)c2cccnc12,0.18,30*
CCN1C[C@]2(COC)CC[C@H](OC)[C@]34C5C[C@@H]6[C@@H](OC)CC7(OCO[C@]7([C@H]13)[C@@H](O)C24)C5[C@H]6OC (stereo partly drawn),0.32,2
C=CCN1C(=O)/C(=C/c2ccco2)C(=O)NC1=S,0.37,9
CC[C@@]1(O)C(=O)OCc2c1cc1n(c2=O)Cc2cc3ccccc3nc2-1,0.017,-3
C=CCn1cc(C=C2C(=O)NC(=O)NC2=O)c2ccccc21,-2.5*,4
CC[n+]1c(-c2ccccc2)c2cc(N)ccc2c2ccc(N)cc21,-6*,4
CCCCNC1N=C(c2ccccc2)c2ccccc2N(C)C1=O (stereo not drawn),0.4,.
Clc1ccc(CON=C(Cn2ccnc2)c2ccc(Cl)cc2Cl)c(Cl)c1,-0.067,.
CCN1CCC(NCCOC)CC1,0.26,1
CCOc1cc(C=C2C(=O)N(C)C(=S)N(C)C2=O)ccc1OC(C)C(=O)O (stereo not drawn),0.22,2
COP1(=S)/C(=C2/N(C)c3ccccc3C2(C)C)C=NN1C (stereo not drawn),.,4
CN(C)Cc1c(O)[nH]c(=S)[nH]c1=O,0.014,3
CN(C)C(=O)Oc1cccc2cccnc12,-0.69,0
CC(CN)c1ccccc1 (stereo not drawn),.,0
CNC(=O)c1cn(C)c2ccccc12,0.26,.
CC12NC(=O)CN1CCc1ccccc12 (stereo not drawn),-0.11,5
CCn1cc(C=C2C(=O)NC(=O)NC2=O)c2ccccc21,-3.2*,2
CCn1nc(-c2ccccc2)nc2c(=O)n(C)c(=O)nc1-2,-9.3*,8
O=C1NC(=O)C(=Cc2cn(Cc3ccccc3)c3ccccc23)C(=O)N1,.,3
Cc1ccc(-n2c(CCC(=O)O)nc3ccccc3c2=O)cc1,.,1
